Reference: ChEMBL document CHEMBL1156169, “Discovery of triarylethanolamine inhibitors of the Kv1.5 potassium channel” (Bioorg Med Chem Lett, 2010)
Values after ≈ are worked out from the molar mass of the structure shown.

Legend:
[1] = Plasma concentration in rat at 0.06 mg/kg/min, iv after 20 mins; type: ADME, organism-based; design: route intravenous
[2] = Aqueous solubility at pH 5.2; type: physicochemical
Method in brief: (§1)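 Solubility measured in buffered aqueous solution at the pH stated for each line and expressed as mg/mL. Solid samples were checked by microscopy under plain polarized light and were crystalline; the specific crystal form was not determined.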

[3] = Clearance in rat; type: ADME, organism-based; details: in vivo
[4] = Plasma concentration in rat at 0.2 mg/kg/min, iv after 20 mins; type: ADME, organism-based; design: route intravenous
[5] = Half life in rat; type: ADME, organism-based; details: in vivo
[6] = Drug level in rat brain at 435 ug/kg/min, iv after 1 hr; type: ADME, organism-based; details: 0.435 mg/kg, read-out: Drug uptake
[7] = Aqueous solubility at pH 7.4; type: physicochemical; method in brief: as §1
in vivo = details: rat, brain/plasma, iv, 0.435 mg/kg
[8] = Plasma concentration in rat at 0.01 mg/kg/min, iv after 20 mins; type: ADME, organism-based; design: route intravenous
[9] = Plasma concentration in rat at 0.03 mg/kg/min, iv after 20 mins; type: ADME, organism-based; design: route intravenous
[10] = Volume of distribution in rat; type: ADME, organism-based; details: in vivo
[11] = Drug level in rat plasma at 435 ug/kg/min, iv after 1 hr; type: ADME, organism-based; details: 0.435 mg/kg
[12] = Plasma concentration in rat at 0.6 mg/kg/min, iv after 20 mins; type: ADME, organism-based; design: route intravenous
[13] = Aqueous solubility at pH 7.2; type: physicochemical; method in brief: as §1

OC(c1cccnc1)(c1cccnc1)C(c1ccccc1)N1CCCC1 (stereo not given)
concentration at 20 min [1]: 1.78 µM | solubility [2]: 1400 µg/mL (≈ 4050 µM) | clearance [3]: 59 mL/min/kg | concentration at 20 min [4]: 4.9 µM | half-life [5]: 1.1 h | concentration at 1 h [6]: 13.7 µM | solubility [7]: 110 µg/mL (≈ 318 µM) | Kp at 1 h (in vivo): 0.58 | concentration at 20 min [8]: 0.185 µM | concentration at 20 min [9]: 0.651 µM | Vd [10]: 3.4 L/kg | concentration at 1 h [11]: 23.4 µM | concentration at 20 min [12]: 9.62 µM

OC(c1cccnc1)(c1cccnc1)C(c1ccccc1)N1CCCCC1 (stereo not given)
solubility [7]: 5.4 µg/mL (≈ 15 µM)

OC(c1cccnc1)(c1cccnc1)C(c1ccccc1)N1CCOCC1 (stereo not given)
solubility [13]: 43 µg/mL (≈ 119 µM)
